According to ChEMBL document CHEMBL5724801, “EUbOPEN Chemogenomics Library - Multiplex” (2024):
Values joined by “and” are separate entries in the source; they are usually repeats but may differ in a detail not shown here. Identical values can stand only once.

System: U2OS
Assay: Multiplex assay against U2OS
Type: toxicity, cell-based
Settings: human
Outline: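 Hoechst33342, BioTracker Green Microtubule Cytoskeleton Dye, MitoTracker Red and Annexin V Alexa Fluor 680 were added to live cells at seeding, and imaging on a CQ1 microscope at 37°C and 5% CO2 followed compound addition. Gating by CellPathfinder machine learning separated cells into Hoechst high-intensity objects or normal cells, then normal cells into healthy, pyknosed or fragmented nuclei, then pyknosed cells into mitotic or apoptotic. Per cents of healthy-nucleus cells are reported for the tubulin, mitochondrial-mass and membrane-permeability phenotypes.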

[1] = 12 h, 1 µM, compound concentration 1 uM
[2] = 12 h, 10 µM, compound concentration 10 uM
[3] = 24 h, 1 µM, compound concentration 1 uM
[4] = 24 h, 10 µM, compound concentration 10 uM
[5] = 48 h, 1 µM, compound concentration 1 uM
[6] = 48 h, 10 µM, compound concentration 10 uM

Br.CS(=O)(=O)Nc1c(O)ccc2c1CCCC2C1=NCCN1 (stereo unspecified)
Population Apoptotic (%) [1]: 63% and 80% | Population Fragmented Nuclei (%) [1]: 20% and 13% | Population Healthy Nuclei (%) [1]: 75% and 82% | Population Hoechst High Intensity Objects (%) [1]: 2% and 0% | Population Membrane Permeable-Phenotype (%) [1]: 3% and 5% | Population Mitochondria Different-Phenotype (%) [1]: 2% and 1% | Population Mitotic Cells (%) [1]: 36% and 20% | Population Normal (%) [1]: 97% and 100% | Population Pyknosed Nuclei (%) [1]: 3% | Population Tubulin-Different-Phenotype (%) [1]: 2% and 1% | Total Cell Count [1]: 288 and 151 | Population Apoptotic (%) [2]: 69% and 100% | Population Fragmented Nuclei (%) [2]: 36% and 22% | Population Healthy Nuclei (%) [2]: 57% and 75% | Population Hoechst High Intensity Objects (%) [2]: 1% and 0% | Population Membrane Permeable-Phenotype (%) [2]: 8% and 6% | Population Mitochondria Different-Phenotype (%) [2]: 0% and 6% | Population Normal (%) [2]: 98% and 100% | Population Pyknosed Nuclei (%) [2]: 6% and 2% | Population Tubulin-Different-Phenotype (%) [2]: 1% | Total Cell Count [2]: 215 and 84 | Population Apoptotic (%) [3]: 76% and 92% | Population Fragmented Nuclei (%) [3]: 18% and 14% | Population Healthy Nuclei (%) [3]: 73% and 78% | Population Hoechst High Intensity Objects (%) [3]: 2% and 1% | Population Membrane Permeable-Phenotype (%) [3]: 3% and 7% | Population Mitochondria Different-Phenotype (%) [3]: 2% | Population Normal (%) [3]: 97% and 98% | Population Pyknosed Nuclei (%) [3]: 7% | Population Tubulin-Different-Phenotype (%) [3]: 2% and 4% | Total Cell Count [3]: 341 and 185 | Population Apoptotic (%) [4]: 86% and 100% | Population Fragmented Nuclei (%) [4]: 31% and 16% | Population Healthy Nuclei (%) [4]: 62% and 80% | Population Hoechst High Intensity Objects (%) [4]: 2% and 0% | Population Membrane Permeable-Phenotype (%) [4]: 5% and 3% | Population Mitochondria Different-Phenotype (%) [4]: 1% and 4% | Population Mitotic Cells (%) [4]: 13% and 0% | Population Normal (%) [4]: 97% and 100% | Population Pyknosed Nuclei (%) [4]: 6% and 2% | Population Tubulin-Different-Phenotype (%) [4]: 2% and 3% | Total Cell Count [4]: 240 and 103 | Population Apoptotic (%) [5]: 74% and 81% | Population Fragmented Nuclei (%) [5]: 14% and 13% | Population Healthy Nuclei (%) [5]: 78% and 76% | Population Hoechst High Intensity Objects (%) [5]: 1% | Population Membrane Permeable-Phenotype (%) [5]: 2% and 5% | Population Mitochondria Different-Phenotype (%) [5]: 2% | Population Mitotic Cells (%) [5]: 25% and 18% | Population Normal (%) [5]: 98% | Population Pyknosed Nuclei (%) [5]: 6% and 10% | Population Tubulin-Different-Phenotype (%) [5]: 2% and 1% | Total Cell Count [5]: 484 and 253 | Population Apoptotic (%) [6]: 90% and 100% | Population Fragmented Nuclei (%) [6]: 23% and 17% | Population Healthy Nuclei (%) [6]: 70% and 74% | Population Hoechst High Intensity Objects (%) [6]: 1% and 0% | Population Membrane Permeable-Phenotype (%) [6]: 5% and 3% | Population Mitochondria Different-Phenotype (%) [6]: 1% and 6% | Population Mitotic Cells (%) [6]: 10% and 0% | Population Normal (%) [6]: 98% and 100% | Population Pyknosed Nuclei (%) [6]: 6% and 7% | Population Tubulin-Different-Phenotype (%) [6]: 2% | Total Cell Count [6]: 333 and 152

Cc1sc2c(c1C)C(c1ccc(Cl)cc1)=N[C@H](CC(=O)OC(C)(C)C)c1nnc(C)n1-2
Population Apoptotic (%) [1]: 81% and 71% | Population Fragmented Nuclei (%) [1]: 28% and 16% | Population Healthy Nuclei (%) [1]: 63% and 77% | Population Hoechst High Intensity Objects (%) [1]: 2% and 4% | Population Membrane Permeable-Phenotype (%) [1]: 7% | Population Mitochondria Different-Phenotype (%) [1]: 4% and 2% | Population Mitotic Cells (%) [1]: 18% and 28% | Population Normal (%) [1]: 97% and 95% | Population Pyknosed Nuclei (%) [1]: 8% and 6% | Population Tubulin-Different-Phenotype (%) [1]: 4% | Total Cell Count [1]: 256 and 120 | Population Apoptotic (%) [2]: 51% and 90% | Population Fragmented Nuclei (%) [2]: 32% and 22% | Population Healthy Nuclei (%) [2]: 56% and 68% | Population Hoechst High Intensity Objects (%) [2]: 2% and 0% | Population Mitochondria Different-Phenotype (%) [2]: 35% and 24% | Population Normal (%) [2]: 97% and 100% | Population Pyknosed Nuclei (%) [2]: 11% and 8% | Total Cell Count [2]: 240 and 118 | Population Apoptotic (%) [3]: 77% and 75% | Population Fragmented Nuclei (%) [3]: 22% and 20% | Population Healthy Nuclei (%) [3]: 69% and 70% | Population Hoechst High Intensity Objects (%) [3]: 0% and 3% | Population Membrane Permeable-Phenotype (%) [3]: 5% | Population Mitochondria Different-Phenotype (%) [3]: 1% and 2% | Population Mitotic Cells (%) [3]: 22% and 25% | Population Normal (%) [3]: 99% and 96% | Population Pyknosed Nuclei (%) [3]: 7% and 8% | Population Tubulin-Different-Phenotype (%) [3]: 1% and 2% | Total Cell Count [3]: 280 and 149 | Population Apoptotic (%) [4]: 83% and 76% | Population Fragmented Nuclei (%) [4]: 29% and 24% | Population Healthy Nuclei (%) [4]: 57% and 65% | Population Hoechst High Intensity Objects (%) [4]: 2% and 0% | Population Membrane Permeable-Phenotype (%) [4]: 17% and 7% | Population Mitochondria Different-Phenotype (%) [4]: 17% and 25% | Population Mitotic Cells (%) [4]: 16% and 23% | Population Normal (%) [4]: 97% and 99% | Population Pyknosed Nuclei (%) [4]: 13% and 10% | Population Tubulin-Different-Phenotype (%) [4]: 8% and 3% | Total Cell Count [4]: 280 and 130 | Population Apoptotic (%) [5]: 77% and 96% | Population Fragmented Nuclei (%) [5]: 20% and 21% | Population Healthy Nuclei (%) [5]: 72% and 64% | Population Hoechst High Intensity Objects (%) [5]: 1% and 3% | Population Membrane Permeable-Phenotype (%) [5]: 5% and 7% | Population Mitochondria Different-Phenotype (%) [5]: 2% and 7% | Population Normal (%) [5]: 98% and 96% | Population Pyknosed Nuclei (%) [5]: 6% and 14% | Population Tubulin-Different-Phenotype (%) [5]: 2% and 5% | Total Cell Count [5]: 415 and 228 | Population Apoptotic (%) [6]: 86% and 89% | Population Fragmented Nuclei (%) [6]: 23% and 20% | Population Healthy Nuclei (%) [6]: 57% and 68% | Population Hoechst High Intensity Objects (%) [6]: 2% and 1% | Population Membrane Permeable-Phenotype (%) [6]: 11% | Population Mitochondria Different-Phenotype (%) [6]: 7% and 8% | Population Mitotic Cells (%) [6]: 13% and 10% | Population Normal (%) [6]: 97% and 98% | Population Pyknosed Nuclei (%) [6]: 18% and 11% | Population Tubulin-Different-Phenotype (%) [6]: 5% and 3% | Total Cell Count [6]: 342 and 174
